According to ChEMBL document CHEMBL4177753, “Structural Modification of Natural Product Ganomycin I Leading to Discovery of a α-Glucosidase and HMG-CoA Reductase Dual Inhibitor Improving Obesity and Metabolic Dysfunction in Vivo” (J Med Chem, 2018):
Activity calls are given as the source filed them. No cut-off for these calls is given here.

Columns and labels:
[1] = biological target: T1, 3-hydroxy-3-methylglutaryl-coenzyme A reductase (Sus scrofa) (UniProt Q1W675); assay: (§1) Inhibition of pig liver microsomal HMG-CoA reductase by colorimetric method
T1 sequence (whole entry): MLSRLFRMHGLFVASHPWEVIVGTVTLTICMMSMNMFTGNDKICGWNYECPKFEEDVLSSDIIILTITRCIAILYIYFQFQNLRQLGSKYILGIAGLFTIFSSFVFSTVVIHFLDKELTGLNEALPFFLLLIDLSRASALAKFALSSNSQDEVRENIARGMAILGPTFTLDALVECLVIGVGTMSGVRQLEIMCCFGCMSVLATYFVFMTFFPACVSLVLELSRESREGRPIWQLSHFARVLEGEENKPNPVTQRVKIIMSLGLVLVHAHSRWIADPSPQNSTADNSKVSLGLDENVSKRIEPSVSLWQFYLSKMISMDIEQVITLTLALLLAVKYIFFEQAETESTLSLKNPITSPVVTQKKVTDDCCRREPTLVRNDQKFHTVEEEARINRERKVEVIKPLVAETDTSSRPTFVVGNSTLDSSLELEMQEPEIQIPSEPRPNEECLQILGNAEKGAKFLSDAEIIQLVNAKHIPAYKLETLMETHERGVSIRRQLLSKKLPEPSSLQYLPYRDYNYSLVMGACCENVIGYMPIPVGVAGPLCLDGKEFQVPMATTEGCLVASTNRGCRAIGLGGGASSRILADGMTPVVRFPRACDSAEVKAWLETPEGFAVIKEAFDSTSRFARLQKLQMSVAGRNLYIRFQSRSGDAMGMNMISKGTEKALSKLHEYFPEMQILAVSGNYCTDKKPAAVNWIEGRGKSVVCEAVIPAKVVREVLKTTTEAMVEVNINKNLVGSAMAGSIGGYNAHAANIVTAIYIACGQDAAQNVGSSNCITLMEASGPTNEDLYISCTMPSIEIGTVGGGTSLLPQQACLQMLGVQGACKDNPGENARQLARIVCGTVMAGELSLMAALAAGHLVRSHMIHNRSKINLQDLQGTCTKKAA
Method in brief: (§2)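 Pig liver microsomal HMG-CoA reductase; compounds tested at several concentrations, each in triplicate; control uses phosphate buffer instead of compound, blank uses buffer instead of enzyme. Absorbance read at 405 nm; % inhibition from blank-corrected OD of test versus control; IC50 fitted from the inhibition-concentration series.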

[2] = biological target: T2, 3-hydroxy-3-methylglutaryl-coenzyme A reductase (Sus scrofa, UniProt Q1W675); assay: as §1; method in brief: as §2
T2 sequence (Q1W675 whole entry): T1 sequence (whole entry)

[3] = Inhibition of rat small intestinal mucosal alpha-glucosidase using p-nitrophenyl-alpha-D-glucopyranoside as substrate after 40 mins by colorimetric method
Method in brief: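 Rat small intestinal mucosal α-glucosidase; several compound concentrations, each run three times in parallel; phosphate-buffer control replaces compound, blank replaces enzyme. Absorbance at 405 nm; % inhibition = blank-corrected OD of test versus control; IC50 derived from the concentration gradient.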

[4] = tested on: Mus musculus; assay: Antiobesity activity in C57BL/6J DIO mouse assessed as reduction in weight gain at 3 mg/kg administered daily via oral gavage for 5 weeks relative to vehicle-treated control; format: functional
Method in brief: (§3)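 Male C57BL/6J mice on high-fat diet, n = 8 per group, grouped by blood glucose and body weight. Daily oral gavage at 0.3, 1.0 or 3.0 mg/kg in soybean vehicle for 5 weeks. Vehicle groups were on normal diet and on high-fat diet.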

[5] = tested on: Mus musculus; assay: Antiobesity activity in C57BL/6J DIO mouse assessed as reduction in cumulative food intake at 3 mg/kg administered daily via oral gavage for 5 weeks; format: functional, organism-based; method in brief: as §3
[6] = tested on: Mus musculus; assay: Antiobesity activity in C57BL/6J DIO mouse assessed as reduction in LEE index at 3 mg/kg administered daily via oral gavage for 5 weeks; format: functional, organism-based; method in brief: as §3
[7] = Inhibition of rat small intestinal mucosal alpha-glucosidase using p-nitrophenyl-alpha-D-glucopyranoside as substrate by HPLC method
Method in brief: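 Rat intestinal α-glucosidase; after incubation the product 4-nitrophenol is quantified at once by HPLC (gradient from 20% acetonitrile in water with 0.1‰ TFA to 100% acetonitrile over 10 min). Each concentration run 3 times in parallel; % inhibition from peak areas versus control minus control blank; IC50 from the concentration series.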

inhibition [1] | IC50 [2] [µM] | IC50 [3] [µM] | IC50 [7] [µM] | SMILES | Activity [4] | Activity [5] | Activity [6]
Dose-dependent effect | 6.76 | 2.27 |  | CC(C)=CCC/C(C)=C/CCC1=C[C@H](c2ccccc2O)OC1=O |  |  | 
 |  | 1.26 |  | C[C@H]1O[C@H](O[C@H]2[C@H](O)[C@@H](O)[C@@H](O[C@H]3[C@H](O)[C@@H](O)C(O)O[C@@H]3CO)O[C@@H]2CO)[C@H](O)[C@@H](O)[C@@H]1N[C@H]1C=C(CO)[C@@H](O)[C@H](O)[C@H]1O (stereo partly drawn) [ACARBOSE] | inactive | inactive | inactive
Dose-dependent effect | 7.43 | 5.11 |  | CC(C)=CCC/C(C)=C/CCC1=C[C@H](c2ccc([N+](=O)[O-])cc2)OC1=O |  |  | 
Dose-dependent effect | 8.9 | 19.3 |  | COCOc1ccccc1[C@H]1C=C(CC/C=C(\C)CCC=C(C)C)C(=O)O1 |  |  | 
Dose-dependent effect | 13.2 | 12.1 |  | COc1ccc(OC)c([C@H]2C=C(CC/C=C(\C)CCC=C(C)C)C(=O)O2)c1 |  |  | 
 | 0.93 |  |  | CC(C)c1c(C(=O)Nc2ccccc2)c(-c2ccccc2)c(-c2ccc(F)cc2)n1CC[C@@H](O)C[C@@H](O)CC(=O)O [ATORVASTATIN] |  |  | 
Dose-dependent effect | 14.2 | 0.17 | 0.16 | CCc1ccc([C@H]2C=C(CC/C=C(\C)CCC=C(C)C)C(=O)O2)cc1 |  |  | 
Dose-dependent effect | 18.9 | 0.26 |  | CC(C)=CCC/C(C)=C/CCC1=C[C@H](c2ccccc2[N+](=O)[O-])OC1=O |  |  | 
Dose-dependent effect | 18.1 | 0.29 | 0.23 | CC(C)=CCC/C(C)=C/CCC1=C[C@H](c2ccc(C)cc2)OC1=O |  |  | 
Dose-dependent effect | 16.5 | 1.24 |  | CC(C)=CCC/C(C)=C/CCC1=C[C@H](c2ccccc2)OC1=O |  |  | 
Dose-dependent effect | 112 | 32.8 | 28.7 | CC(C)=CCC/C(C)=C/CCC1=C[C@H](c2ccc(C(C)C)cc2)OC1=O |  |  | 
Dose-dependent effect | 6.21 | 21.7 |  | COc1ccc([C@H]2C=C(CC/C=C(\C)CCC=C(C)C)C(=O)O2)cc1 |  |  | 
Dose-dependent effect | 25.1 | 1.59 |  | CC(C)=CCC/C(C)=C/CCC1=C[C@H](c2cc(F)ccc2F)OC1=O |  |  | 
Dose-dependent effect | 38.2 | 2.04 |  | CC(C)=CCC/C(C)=C/CCC1=C[C@H](c2cc(F)c(F)c(F)c2)OC1=O |  |  | 
Dose-dependent effect | 49.8 | 5.98 |  | CC(C)=CCC/C(C)=C/CCC1=C[C@H](c2ccc3ccccc3c2)OC1=O |  |  | 
 |  | 0.38 |  | CC(C)=CCC/C(C)=C/CCC1=C[C@H](c2cc(O)ccc2O)OC1=O |  |  | 
